Experiments:
Details in all cases: stereoisomer not certain
[1] = target: T1, OR10G2 (Homo sapiens) (UniProt Q8NGC3)
T1 sequence (whole entry): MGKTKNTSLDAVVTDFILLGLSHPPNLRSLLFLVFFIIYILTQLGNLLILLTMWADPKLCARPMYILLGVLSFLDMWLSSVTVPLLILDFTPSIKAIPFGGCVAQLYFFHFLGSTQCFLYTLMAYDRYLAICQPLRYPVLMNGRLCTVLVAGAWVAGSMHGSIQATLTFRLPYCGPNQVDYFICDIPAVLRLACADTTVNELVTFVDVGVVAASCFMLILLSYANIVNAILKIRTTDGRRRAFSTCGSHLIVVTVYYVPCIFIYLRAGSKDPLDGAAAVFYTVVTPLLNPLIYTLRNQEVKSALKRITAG
In short: (§1)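 Each entry records the cell line, G-protein, co-transfected protein and tags used. Methods varied with the source, often transient luciferase assays in mammalian cell lines. A receptor–molecule pair is called responsive (active) if the original authors judged its signal statistically different from baseline and non-responsive (inactive) otherwise.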

[2] = target: T2, OR10G3 (Homo sapiens) (UniProt Q8NGC4)
T2 sequence (whole entry): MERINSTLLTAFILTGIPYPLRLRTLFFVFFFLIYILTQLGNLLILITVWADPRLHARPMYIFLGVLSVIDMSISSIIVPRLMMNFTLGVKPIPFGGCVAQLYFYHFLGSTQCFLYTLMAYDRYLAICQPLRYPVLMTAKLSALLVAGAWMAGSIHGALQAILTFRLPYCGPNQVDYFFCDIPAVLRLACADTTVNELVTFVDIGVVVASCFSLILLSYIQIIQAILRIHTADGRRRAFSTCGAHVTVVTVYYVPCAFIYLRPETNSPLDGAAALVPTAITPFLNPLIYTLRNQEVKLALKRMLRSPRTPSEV
In short: as §1

[3] = target: T3, OR10G4 (Homo sapiens) (UniProt Q8NGN3)
T3 sequence (whole entry): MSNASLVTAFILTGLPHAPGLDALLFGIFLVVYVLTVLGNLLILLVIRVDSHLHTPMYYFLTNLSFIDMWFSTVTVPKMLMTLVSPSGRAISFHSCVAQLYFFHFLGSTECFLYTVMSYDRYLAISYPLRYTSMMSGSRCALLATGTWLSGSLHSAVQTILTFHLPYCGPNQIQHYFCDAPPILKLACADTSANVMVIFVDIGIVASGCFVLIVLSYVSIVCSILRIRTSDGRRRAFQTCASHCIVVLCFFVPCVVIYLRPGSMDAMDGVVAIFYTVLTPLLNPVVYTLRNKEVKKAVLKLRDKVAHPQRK
In short: as §1

[4] = target: T4, OR10G6 (Homo sapiens) (UniProt Q8NH81)
T4 sequence (whole entry): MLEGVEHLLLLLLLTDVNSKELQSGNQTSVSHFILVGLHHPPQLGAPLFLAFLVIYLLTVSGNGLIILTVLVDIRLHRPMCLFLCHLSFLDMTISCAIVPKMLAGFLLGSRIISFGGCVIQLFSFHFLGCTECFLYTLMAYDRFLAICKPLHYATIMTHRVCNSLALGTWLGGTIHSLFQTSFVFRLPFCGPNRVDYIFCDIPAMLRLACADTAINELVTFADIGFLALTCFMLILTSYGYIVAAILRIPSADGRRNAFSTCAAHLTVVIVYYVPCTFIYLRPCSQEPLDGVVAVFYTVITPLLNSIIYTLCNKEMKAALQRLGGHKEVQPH
In short: as §1

[5] = target: T5, OR10G7 (Homo sapiens) (UniProt Q8NGN6)
T5 sequence (whole entry): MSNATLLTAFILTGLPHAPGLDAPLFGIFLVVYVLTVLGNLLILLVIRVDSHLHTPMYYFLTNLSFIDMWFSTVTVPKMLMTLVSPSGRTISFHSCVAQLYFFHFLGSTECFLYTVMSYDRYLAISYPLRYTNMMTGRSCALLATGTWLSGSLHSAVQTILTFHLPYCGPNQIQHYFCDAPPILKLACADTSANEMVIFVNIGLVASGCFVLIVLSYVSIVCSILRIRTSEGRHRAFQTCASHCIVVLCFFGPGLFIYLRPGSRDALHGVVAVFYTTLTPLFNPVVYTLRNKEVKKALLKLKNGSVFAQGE
In short: as §1

[6] = target: T6, OR10G8 (Homo sapiens) (UniProt Q8NGN5)
T6 sequence (whole entry): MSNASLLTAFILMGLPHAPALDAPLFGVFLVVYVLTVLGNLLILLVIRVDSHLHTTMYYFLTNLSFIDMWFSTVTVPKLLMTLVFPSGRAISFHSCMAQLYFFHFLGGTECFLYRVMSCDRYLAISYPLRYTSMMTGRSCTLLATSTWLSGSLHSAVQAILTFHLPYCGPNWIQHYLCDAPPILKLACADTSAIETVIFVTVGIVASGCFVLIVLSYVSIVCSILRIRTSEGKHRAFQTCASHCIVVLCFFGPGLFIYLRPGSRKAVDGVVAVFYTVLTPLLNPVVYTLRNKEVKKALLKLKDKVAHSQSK
In short: as §1

[7] = target: T7, OR10G9 (Homo sapiens) (UniProt Q8NGN4)
T7 sequence (whole entry): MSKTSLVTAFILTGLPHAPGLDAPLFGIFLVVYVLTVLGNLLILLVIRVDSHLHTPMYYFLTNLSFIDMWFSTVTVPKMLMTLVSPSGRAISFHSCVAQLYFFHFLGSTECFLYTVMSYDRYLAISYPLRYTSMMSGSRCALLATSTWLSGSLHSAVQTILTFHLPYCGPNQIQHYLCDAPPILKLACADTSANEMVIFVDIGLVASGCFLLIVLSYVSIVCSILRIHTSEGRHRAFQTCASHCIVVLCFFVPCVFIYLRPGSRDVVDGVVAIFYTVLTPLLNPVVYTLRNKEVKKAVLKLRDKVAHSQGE
In short: as §1

[8] = target: T8, OR10H1 (Homo sapiens) (UniProt Q9Y4A9)
T8 sequence (whole entry): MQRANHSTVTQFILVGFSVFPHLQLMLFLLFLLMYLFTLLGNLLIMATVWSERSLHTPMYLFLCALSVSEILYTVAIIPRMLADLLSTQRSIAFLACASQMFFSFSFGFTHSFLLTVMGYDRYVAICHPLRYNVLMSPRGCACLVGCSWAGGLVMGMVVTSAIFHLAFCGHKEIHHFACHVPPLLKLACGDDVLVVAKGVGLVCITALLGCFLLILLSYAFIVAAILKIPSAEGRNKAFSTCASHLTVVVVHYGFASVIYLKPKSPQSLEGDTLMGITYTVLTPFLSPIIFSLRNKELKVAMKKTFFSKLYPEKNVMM
In short: as §1

[9] = target: T9, OR10H2 (Homo sapiens) (UniProt O60403)
T9 sequence (whole entry): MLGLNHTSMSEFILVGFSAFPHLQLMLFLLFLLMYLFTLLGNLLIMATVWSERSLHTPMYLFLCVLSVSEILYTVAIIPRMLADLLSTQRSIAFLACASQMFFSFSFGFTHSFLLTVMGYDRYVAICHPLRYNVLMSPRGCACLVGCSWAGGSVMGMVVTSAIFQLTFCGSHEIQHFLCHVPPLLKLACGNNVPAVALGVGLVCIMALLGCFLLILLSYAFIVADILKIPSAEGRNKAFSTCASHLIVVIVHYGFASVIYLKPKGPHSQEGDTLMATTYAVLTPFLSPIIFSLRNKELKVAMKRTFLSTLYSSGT
In short: as §1

Measured: odorant receptor agonist call

CC1CCCCCCCCCCCCC(=O)C1 (centres undefined)
inactive: all assays above

From the M2OR odorant receptor database
